Experimental data taken from ChEMBL document CHEMBL1132592, “Synthesis of novel 2-benzothiopyran and 3-benzothiepin derivatives and their stimulatory effect on bone formation” (J Med Chem, 1999).

What was measured:
[1] = target: T1, Alkaline phosphatase, tissue-nonspecific isozyme (Mus musculus) (UniProt P09242); test: Alkaline phosphatase stimulatory activity of 10E-5 M compound in culture of MC3T3-E1 in absence of BMP
T1 sequence (whole entry): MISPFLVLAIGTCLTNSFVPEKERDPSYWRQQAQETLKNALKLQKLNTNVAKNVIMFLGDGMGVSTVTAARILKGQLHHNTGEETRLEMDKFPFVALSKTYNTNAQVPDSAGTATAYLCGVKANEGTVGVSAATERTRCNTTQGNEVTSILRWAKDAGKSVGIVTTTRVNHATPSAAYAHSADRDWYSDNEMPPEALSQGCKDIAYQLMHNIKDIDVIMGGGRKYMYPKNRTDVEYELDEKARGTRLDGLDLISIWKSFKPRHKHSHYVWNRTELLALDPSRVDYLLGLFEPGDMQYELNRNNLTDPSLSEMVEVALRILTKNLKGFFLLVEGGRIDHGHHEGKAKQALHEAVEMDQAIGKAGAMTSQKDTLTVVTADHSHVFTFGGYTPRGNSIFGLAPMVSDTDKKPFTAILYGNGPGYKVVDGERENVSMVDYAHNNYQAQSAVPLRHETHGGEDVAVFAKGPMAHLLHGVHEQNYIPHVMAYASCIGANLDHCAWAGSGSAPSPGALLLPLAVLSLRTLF
How it was run: (§1)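 Mouse osteoblastic MC3T3-E1 cells, 3000 cells/well, grown 3 days in α-MEM with 10% FBS, then switched to α-MEM with 1% FBS plus compound, with or without recombinant Xenopus BMP-4/7 heterodimer (3 ng/mL), for 3 more days. ALP in lysate supernatant read as absorbance at 405 nm; mean ± SE, n = 6; Dunnett's test vs matching control.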

[2] = target: T1, Alkaline phosphatase, tissue-nonspecific isozyme (Mus musculus); test: Alkaline phosphatase stimulatory activity of 10E-5 M compound in culture of MC3T3-E1 in presence of 3 ng/mL of BMP; how it was run: as §1
[3] = target: T1, Alkaline phosphatase, tissue-nonspecific isozyme (Mus musculus); test: Alkaline phosphatase stimulatory activity of 10E-6 M compound in culture of MC3T3-E1 in absence of BMP; how it was run: as §1
[4] = target: T1, Alkaline phosphatase, tissue-nonspecific isozyme (Mus musculus); test: Alkaline phosphatase stimulatory activity of 10E-6 M compound in culture of MC3T3-E1 in presence of 3 ng/mL of BMP; how it was run: as §1
[5] = target: T2, Alkaline phosphatase, tissue-nonspecific isozyme (Rattus norvegicus) (UniProt P08289); test: Effect of 10E-5 M compound on alkaline phosphatase activity in culture of rat bone marrow stromal cells; type: tissue-based
T2 sequence (whole entry): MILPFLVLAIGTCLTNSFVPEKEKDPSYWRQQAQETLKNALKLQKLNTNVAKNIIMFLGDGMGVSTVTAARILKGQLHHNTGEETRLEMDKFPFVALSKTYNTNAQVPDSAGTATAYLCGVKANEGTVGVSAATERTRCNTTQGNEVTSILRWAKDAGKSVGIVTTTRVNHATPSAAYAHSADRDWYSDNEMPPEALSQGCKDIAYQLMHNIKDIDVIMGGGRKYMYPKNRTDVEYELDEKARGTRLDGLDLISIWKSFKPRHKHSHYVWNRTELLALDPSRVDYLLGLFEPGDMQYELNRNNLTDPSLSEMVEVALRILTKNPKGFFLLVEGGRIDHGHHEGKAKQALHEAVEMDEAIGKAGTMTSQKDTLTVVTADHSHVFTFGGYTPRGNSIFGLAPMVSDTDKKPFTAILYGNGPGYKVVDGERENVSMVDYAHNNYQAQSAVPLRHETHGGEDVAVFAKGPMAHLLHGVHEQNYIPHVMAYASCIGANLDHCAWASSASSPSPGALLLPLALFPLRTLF
How it was run: (§2)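 Femoral marrow stromal cells from 7-week-old male Sprague-Dawley rats. Primary culture 1 week in α-MEM (10 mM HEPES pH 7.0, 15% FBS, 2 mM glutamine, 50 μg/mL ascorbate, 10 mM β-glycerophosphate, 10^-7 M dexamethasone), 37 °C, 5% CO2. Subcultured at 4 × 10^4 cells/well; compound (10 mM stock in EtOH-DMSO 1:1 or DMF) from day 1 to day 10-14, medium changed every other day. Lysate ALP (Lowry method) in nmol/min/well; mean ± SE, n = 5–10.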

[6] = target: T2, Alkaline phosphatase, tissue-nonspecific isozyme (Rattus norvegicus); test: Effect of 10E-6 M compound on alkaline phosphatase activity in culture of rat bone marrow stromal cells; how it was run: as §2
[7] = target: T2, Alkaline phosphatase, tissue-nonspecific isozyme (Rattus norvegicus); test: Effect of 10E-7 M compound on alkaline phosphatase activity in culture of rat bone marrow stromal cells; how it was run: as §2
[8] = target: T2, Alkaline phosphatase, tissue-nonspecific isozyme (Rattus norvegicus); test: Effect on alkaline phosphatase activity compared to control in culture of rat bone marrow stromal cells, 10E-5 M concentration; type: tissue-based
How it was run: (§3)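 Rat femoral marrow stromal cells subcultured at 4 × 10^4 cells/well in α-MEM with 15% FBS, ascorbate, 10 mM β-glycerophosphate and 10^-7 M dexamethasone. Compound added day 1 to day 10-14, medium refreshed every other day. Lysate ALP (Lowry method) given as fold of control; n = 5–10; Student's t-test.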

[9] = target: T2, Alkaline phosphatase, tissue-nonspecific isozyme (Rattus norvegicus); test: Effect of 10E-7 M compound on alkaline phosphatase activity compared to control in culture of rat bone marrow stromal cells; how it was run: as §3

ALP activity [8]	Structure (SMILES)	also measured
–	CCOP(=O)(Cc1ccc(NC(=O)C2Cc3cc4c(cc3C(=O)C(C)S2)OCO4)cc1)OCC (racemic)	ALP activity [1]: 0.178; ALP activity [2]: 0.221; ALP activity [3]: 0.133; ALP activity [4]: 0.162; ALP activity [5]: 1210; ALP activity [6]: 411; ALP activity [7]: 185
1.3	O=C1CS[C@@H](C(=O)Nc2ccc(Cl)cc2)c2cc3c(cc21)CCC3	–
–	CCCOP(=O)(OCCC)c1ccc(NC(=O)C2SCC(=O)c3cc(C4CCCCC4)ccc32)cc1 (stereo not given)	ALP activity [9]: 1.5
–	CCOP(=O)(Cc1ccc(NC(=O)C2Cc3cc(OC)c(OC)cc3C(=O)CS2)cc1)OCC (racemic)	ALP activity [1]: 0.143; ALP activity [2]: 0.169; ALP activity [5]: 1910
2.8	COc1cc2c(cc1OC)C(=O)CS[C@@H](C(=O)Nc1ccc(CP3(=O)OCCCCO3)cc1)C2	–
–	CCCCOP(=O)(Cc1ccc(NC(=O)C2SCC(=O)c3cc(C4CCCCC4)ccc32)cc1)OCCCC (stereo not given)	ALP activity [9]: 1.7
1.2	CCOP(=O)(Cc1ccc(NC(=O)[C@H]2Cc3cc4c(cc3C(=O)CS2)OCCO4)cc1)OCC	–
–	COP(=O)(Cc1ccc(NC(=O)C2SCC(=O)c3cc(C4CCCCC4)ccc32)cc1)OC (stereo not given)	ALP activity [9]: 1.7
–	CCOP(=O)(Cc1ccc(NC(=O)[C@@H]2Cc3cc(OC)c(OC)cc3C(=O)CS2)cc1)OCC	ALP activity [1]: 0.12; ALP activity [2]: 0.131; ALP activity [5]: 770
3.9	CC(C)OP(=O)(Cc1ccc(NC(=O)[C@H]2Cc3cc4c(cc3C(=O)[C@H](C)S2)OCO4)cc1)OC(C)C	–
–	CCOP(=O)(Cc1ccc(NC(=O)[C@@H]2Cc3cc4c(cc3C(=O)[C@@H](C)S2)OCO4)cc1)OCC	ALP activity [1]: 0.115; ALP activity [2]: 0.131; ALP activity [5]: 566; ALP activity [6]: 160; ALP activity [7]: 166
2.3	CCOP(=O)(Cc1ccc(NC(=O)[C@H]2Cc3cc(OC)c(OC)cc3C(=O)[C@H](C)S2)cc1)OCC	–
2.3	CCOc1ccc(OCC)c(NC(=O)[C@@H]2SCC(=O)c3cc(C4CCCCC4)ccc32)c1	–
2.5	CCOP(=O)(Cc1ccc(NC(=O)[C@@H]2SCC(=O)c3cc(OC)c(OC)cc32)cc1)OCC	–
1.5	CCOP(=O)(Cc1ccc(NC(=O)[C@@H]2SCC(=O)c3cc(C)c(C)cc32)cc1)OCC	–
1.7	CCOP(=O)(Cc1ccc(NC(=O)[C@H]2Cc3ccc(C)cc3C(=O)[C@H](C)S2)cc1)OCC	–
3	CC1COP(=O)(Cc2ccc(NC(=O)[C@H]3Cc4cc5c(cc4C(=O)[C@H](C)S3)OCO5)cc2)OC1 (stereo not given in full)	–
1.4	CCOP(=O)(Cc1ccc(NC(=O)[C@H]2Cc3cc(OC)c(OC)cc3C(=O)[C@H](C(C)C)S2)cc1)OCC	–
–	CCOP(=O)(OCC)c1ccc(NC(=O)C2SCC(=O)c3cc(C4CCCCC4)ccc32)cc1 (stereo not given)	ALP activity [9]: 1.6
1.9	CCOP(=O)(CCc1ccc(NC(=O)[C@H]2Cc3cc4c(cc3C(=O)[C@H](C)S2)OCO4)cc1)OCC	–
1.3	Cc1cc2c(cc1C)[C@H](C(=O)Nc1cnccn1)SCC2=O	–
–	CCOP(=O)(Cc1ccc(NC(=O)[C@H]2Cc3cc(OC)c(OC)cc3C(=O)CS2)cc1)OCC	ALP activity [1]: 0.164; ALP activity [2]: 0.199
1.7	Cc1ccc(NC(=O)[C@@H]2SCC(=O)c3cc(C4CCCCC4)ccc32)cc1	–
–	CCOP(=O)(Cc1ccccc1NC(=O)C1SCC(=O)c2cc(C3CCCCC3)ccc21)OCC (stereo not given)	ALP activity [9]: 1.5
2.7	COc1cc2c(cc1OC)C(=O)CS[C@@H](C(=O)Nc1ccc(CP3(=O)OCC(C)CO3)cc1)C2 (stereo not given in full)	–
4.6	CCOP(=O)(Cc1ccc(NC(=O)[C@H]2Cc3cc4c(cc3C(=O)[C@H](CC)S2)OCO4)cc1)OCC	–
3.3	CCOP(=O)(Cc1ccc(NC(=O)[C@H]2Cc3cc4c(cc3C(=O)[C@H](C(C)C)S2)OCO4)cc1)OCC	–
1.1	CCOP(=O)(CCNC(=O)[C@H]1Cc2cc3c(cc2C(=O)[C@H](C)S1)OCO3)OCC	–

ALP activity [8]	Structure (SMILES)	also measured
1.1	CCOP(=O)(Cc1ccc(NC(=O)[C@H]2Cc3ccc(C)cc3C(=O)CS2)cc1)OCC	–
2.6	CCOP(=O)(OCC)c1ccc(NC(=O)[C@H]2Cc3cc(OC)c(OC)cc3C(=O)CS2)cc1	–
1.2	CCOP(=O)(Cc1ccc(NC(=O)[C@H]2Cc3ccc(C)cc3C(=O)[C@H](c3ccccc3)S2)cc1)OCC	–
1.8	CCOP(=O)(Cc1cccc(NC(=O)[C@H]2Cc3cc4c(cc3C(=O)[C@H](C)S2)OCO4)c1)OCC	–
1.3	COc1cc2c(cc1OC)[C@H](C(=O)Nc1ccc(Cl)cc1)SCC2=O	–
2	O=C1CS[C@@H](C(=O)Nc2ccc(Cl)cc2)c2ccc(C3CCCCC3)cc21	–
–	CCOP(=O)(CCc1ccc(NC(=O)C2SCC(=O)c3cc(C4CCCCC4)ccc32)cc1)OCC (stereo not given)	ALP activity [9]: 1.5
1.5	CCOP(=O)(OCC)c1ccc(NC(=O)[C@@H]2SCC(=O)c3cc(C)c(C)cc32)cc1	–
2.2	CCOP(=O)(OCC)c1ccc(NC(=O)[C@H]2Cc3cc(C)c(C)cc3C(=O)CS2)cc1	–
1.2	CCOP(=O)(Cc1ccc(NC(=O)[C@@H]2SCC(=O)c3cc4c(cc32)OCO4)cc1)OCC	–
2.9	CCOP(=O)(Cc1ccc(NC(=O)[C@H]2Cc3cc4c(cc3C(=O)CS2)OCO4)cc1)OCC	–
1.3	Cc1cc2c(cc1C)[C@H](C(=O)Nc1cccnc1)SCC2=O	–
1.1	CCOP(=O)(Cc1ccc(NC(=O)[C@H]2Cc3ccc(Cl)cc3C(=O)CS2)cc1)OCC	–
1.3	C[C@@H]1S[C@@H](C(=O)Nc2nc(-c3ccccc3)cs2)c2cc3c(cc2C1=O)OCO3	–
1.6	CC(C)Oc1ccc2c(=O)c(-c3ccccc3)coc2c1	–
2	CCOP(=O)(Cc1ccc(NC(=O)[C@@H]2SCC(=O)c3cc(CC4CCCCC4)ccc32)cc1)OCC	–
1.1	CCOP(=O)(OCC)c1ccc(NC(=O)[C@@H]2SCC(=O)c3cc4c(cc32)CCC4)cc1	–
–	COP(=O)(OC)c1ccc(NC(=O)C2SCC(=O)c3cc(C4CCCCC4)ccc32)cc1 (stereo not given)	ALP activity [9]: 1.5
1.2	CCOP(=O)(Cc1ccc(NC(=O)[C@@H]2S[C@@H](C)C(=O)c3cc4c(cc32)OCO4)cc1)OCC	–
1.7	CCOP(=O)(Cc1ccc(NC(=O)[C@@H]2SCC(=O)c3cc(-c4ccc(Cl)cc4)ccc32)cc1)OCC	–
1.5	CCOP(=O)(Cc1ccc(NC(=O)[C@H]2Cc3cc(OC)c(OC)cc3C(=O)[C@H](CC)S2)cc1)OCC	–
1.8	CCOP(=O)(OCC)c1ccc(NC(=O)[C@H]2Cc3cc4c(cc3C(=O)[C@H](C)S2)OCO4)cc1	–
7.2	COP(=O)(Cc1ccc(NC(=O)[C@H]2Cc3cc4c(cc3C(=O)[C@H](C)S2)OCO4)cc1)OC	–
1.1	CCOP(=O)(Cc1ccccc1NC(=O)[C@H]1Cc2cc3c(cc2C(=O)[C@H](C)S1)OCO3)OCC	–
2.4	CCOP(=O)(Cc1ccc(NC(=O)[C@@H]2SCC(=O)c3cc(C4CCCCC4)ccc32)cc1)OCC	–
1.5	CCOP(=O)(Cc1ccc(NC(=O)[C@H]2Cc3ccccc3C(=O)CS2)cc1)OCC	–
–	CC(C)OP(=O)(Cc1ccc(NC(=O)C2SCC(=O)c3cc(C4CCCCC4)ccc32)cc1)OC(C)C (stereo not given)	ALP activity [9]: 2
